Assay results published in ChEMBL document CHEMBL1817668, “Synthesis of 6-[¹⁸F]fluoro-PBR28, a novel radiotracer for imaging the TSPO 18 kDa with PET” (Bioorg Med Chem Lett, 2011).
The source made the active and inactive calls. No cut-off for these calls is given here.

Experiments:
[1] = test system: C6; test: Induction of pregnenolone synthesis in rat C6 cells at 40 uM after 2 hrs by ELISA relative to control; assay type: functional
Procedure, shortened: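 Rat C6 glioma cells were exposed to ligand at 40 μM. Released pregnenolone was measured by competitive ELISA and expressed as % above control. Mean ± SEM of at least three independent experiments.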

[2] = species on record: Rattus norvegicus; test: Ex vivo binding affinity to TSPO in AMPA lesioned rat assessed as increase in ipsi to contralateral ratio by auto radiography; assay type: functional, organism-based
[3] = test system: Striatum; test: Drug uptake in AMPA lesioned rat striatum after 1-2 mins post injection; assay type: ADME, tissue-based; details: in vivo
[4] = test system: Striatum; test: Drug uptake in rat striatum after 1-2 mins post injection; assay type: ADME, tissue-based; details: in vivo
[5] = species on record: Rattus norvegicus; test: Displacement of [3H]Flunitrazepam from CBR in rat cerebral cortex at 0.1 uM; assay type: tissue-based
Procedure, shortened: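 Competition binding against [3H]flunitrazepam, a reference central benzodiazepine receptor ligand, in a rat cerebral cortex homogenate screen. […]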

[6] = biological target: T1, Translocator protein (Rattus norvegicus, UniProt P16257); test: Displacement of [3H]PK11195 from TSPO in rat heart membrane homogenate; assay type: cell membranes
[7] = biological target: T1, Translocator protein; test: Displacement of [3H]PK11195 from TSPO in rat kidney mitochondrial fraction; assay type: tissue-based
[8] = biological target: Translocator protein (Homo sapiens, UniProt P30536); test: Displacement of [3H]PK11195 from TSPO in human HEK293 mitochondrial fraction
[9] = Octanol-buffer partition coefficient, log D of the compound at pH 7.4 by shake flask method; assay type: physicochemical
Procedure, shortened: (§1)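 Shake-flask partition of the [18F]-labelled radioligand. Log D7.4 was measured between n-octanol and buffer pH 7.4, and log P between n-octanol and water.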

[10] = Octanol-water partition coefficient, log P of the compound by shake flask method; assay type: physicochemical; procedure, shortened: as §1
[11] = test system: Brain; test: Ratio of drug uptake in ipsi to contralateral side of AMPA lesioned rat brain after 60 mins post injection; assay type: ADME, tissue-based; details: in vivo, 1 h
Procedure, shortened: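 MicroPET imaging of rats with AMPA-induced brain lesions after injection of the fluorine-18-labelled radiotracer. Uptake in the lesioned (ipsilateral) striatal area is compared with the corresponding area of the intact contralateral hemisphere at 60 min post-injection. Time-activity curves are followed for lesioned and non-lesioned striatum over the scan.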

T1 sequence (P16257 whole entry, looked up): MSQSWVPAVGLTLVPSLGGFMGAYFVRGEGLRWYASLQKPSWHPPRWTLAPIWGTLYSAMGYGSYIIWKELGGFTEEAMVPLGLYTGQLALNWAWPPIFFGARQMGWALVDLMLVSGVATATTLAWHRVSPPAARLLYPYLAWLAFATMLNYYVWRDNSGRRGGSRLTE
Translocator protein (Homo sapiens, UniProt P30536), sequence (P30536 whole entry): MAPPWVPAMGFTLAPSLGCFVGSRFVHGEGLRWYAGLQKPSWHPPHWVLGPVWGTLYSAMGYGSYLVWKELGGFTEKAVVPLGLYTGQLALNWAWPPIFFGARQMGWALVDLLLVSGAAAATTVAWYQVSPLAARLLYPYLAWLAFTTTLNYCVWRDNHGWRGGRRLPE

Row | Structure (SMILES) | Activity [1] [%] | Activity [2] | Drug uptake [3] | Drug uptake [4] | other results
1 | CCC(C)N(C)C(=O)c1cc2ccccc2c(-c2ccccc2Cl)n1 (configuration not stated) [PK-11195] | 37 | inactive | – | – | –
2 | CCOC(=O)c1ncn2c1CN(C)C(=O)c1cc(F)ccc1-2 | – | Active | – | – | –
3 | CCC(C)N([11CH3])C(=O)c1cc2ccccc2c(-c2ccccc2Cl)n1 (configuration not stated) | – | – | Active | Active | –
4 | COc1ccccc1CN(C(C)=O)c1cnc(F)cc1Oc1ccccc1 | 16.45 | inactive | – | – | Activity [5]: < 10%; Ki [6]: 0.44 nM; Ki [7]: 3.9 nM; Ki [8]: 1.19 nM; Activity ([2]; tested as the 18F-labelled form): Active
5 | COc1ccccc1CN(C(C)=O)c1cnc([18F])cc1Oc1ccccc1 | – | – | Active | Active | logD [9]: 2.82; logP [10]: 2.77; Ratio [11]: 2.2
